13 compounds from ChEMBL document CHEMBL4017526, “Nanomolar Inhibitors of Glycogen Phosphorylase Based on β-d-Glucosaminyl Heterocycles: A Combined Synthetic, Enzyme Kinetic, and Protein Crystallography Study” (J Med Chem, 2017) can be followed below.

Active and inactive are the calls of the source. The calls are words filed in the database; no cut-off is given here.

What is called Ki is the equilibrium dissociation constant of an inhibitor or competing ligand from its target.

Experiment [1] has as its target T1, Glycogen phosphorylase, muscle form (Oryctolagus cuniculus) (UniProt P00489).
T1 sequence (whole entry): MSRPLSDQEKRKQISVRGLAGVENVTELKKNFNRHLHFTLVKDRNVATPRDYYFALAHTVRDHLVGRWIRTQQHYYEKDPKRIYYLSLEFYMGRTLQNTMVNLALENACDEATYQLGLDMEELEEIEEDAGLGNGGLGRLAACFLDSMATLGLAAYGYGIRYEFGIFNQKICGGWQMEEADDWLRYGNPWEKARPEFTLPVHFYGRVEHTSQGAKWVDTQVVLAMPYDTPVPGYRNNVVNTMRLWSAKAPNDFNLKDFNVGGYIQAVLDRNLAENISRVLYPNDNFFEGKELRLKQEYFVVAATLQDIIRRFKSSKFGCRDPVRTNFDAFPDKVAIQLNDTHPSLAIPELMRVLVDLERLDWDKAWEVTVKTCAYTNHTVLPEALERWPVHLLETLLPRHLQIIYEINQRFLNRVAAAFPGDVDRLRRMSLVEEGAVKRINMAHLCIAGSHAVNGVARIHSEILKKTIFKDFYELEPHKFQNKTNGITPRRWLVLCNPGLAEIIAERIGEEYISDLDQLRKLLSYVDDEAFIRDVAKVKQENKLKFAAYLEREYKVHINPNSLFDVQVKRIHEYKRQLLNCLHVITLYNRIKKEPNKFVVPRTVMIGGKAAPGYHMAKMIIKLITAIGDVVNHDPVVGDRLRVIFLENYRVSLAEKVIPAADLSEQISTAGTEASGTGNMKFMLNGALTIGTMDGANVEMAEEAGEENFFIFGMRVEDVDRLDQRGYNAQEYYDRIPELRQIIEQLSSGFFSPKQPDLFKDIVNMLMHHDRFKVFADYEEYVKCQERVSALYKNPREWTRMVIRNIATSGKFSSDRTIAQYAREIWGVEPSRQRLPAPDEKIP
In words: Competitive inhibition of rabbit muscle glycogen phosphorylase-b at 625 uM in presence of varying levels of glucose-1-phosphate and constant concentration of glycogen and AMP preincubated for 15 mins with AMP and glycogen followed by glucose-1-phosphate addition by Lineweaver-Burk plot method.

Experiment [2] deals with T2, Glycogen phosphorylase, muscle form (Oryctolagus cuniculus, UniProt P00489).
T2 sequence (P00489 whole entry): T1 sequence (whole entry)
In words: Competitive inhibition of rabbit muscle glycogen phosphorylase-b in presence of varying levels of glucose-1-phosphate and constant concentration of glycogen and AMP preincubated for 15 mins with AMP and glycogen followed by glucose-1-phosphate addition by Lineweaver-Burk plot method. Put shortly: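 Rabbit skeletal muscle GPb, 3 μg/mL, at 30 °C in the glycogen-synthesis direction. Buffer: 30 mM imidazole/HCl pH 6.8, 60 mM KCl, 0.6 mM EDTA, 0.6 mM DTT, 0.2% glycogen, 1 mM AMP. Glc-1-P at 2, 3, 4, 6 or 10 mM, added after 15 min enzyme–glycogen preincubation. Pi read at 850 nm by molybdate method from 1–4 min samples. Ki from 1/v vs [inhibitor]; three independent experiments, mean ± SD.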

The target in experiment [3] is T2, Glycogen phosphorylase, muscle form. In words: Inhibition of rabbit muscle glycogen phosphorylase.
Experiment [4] has as its target T3, Glycogen phosphorylase, liver form (Homo sapiens, UniProt P06737).
T3 sequence (P06737 whole entry): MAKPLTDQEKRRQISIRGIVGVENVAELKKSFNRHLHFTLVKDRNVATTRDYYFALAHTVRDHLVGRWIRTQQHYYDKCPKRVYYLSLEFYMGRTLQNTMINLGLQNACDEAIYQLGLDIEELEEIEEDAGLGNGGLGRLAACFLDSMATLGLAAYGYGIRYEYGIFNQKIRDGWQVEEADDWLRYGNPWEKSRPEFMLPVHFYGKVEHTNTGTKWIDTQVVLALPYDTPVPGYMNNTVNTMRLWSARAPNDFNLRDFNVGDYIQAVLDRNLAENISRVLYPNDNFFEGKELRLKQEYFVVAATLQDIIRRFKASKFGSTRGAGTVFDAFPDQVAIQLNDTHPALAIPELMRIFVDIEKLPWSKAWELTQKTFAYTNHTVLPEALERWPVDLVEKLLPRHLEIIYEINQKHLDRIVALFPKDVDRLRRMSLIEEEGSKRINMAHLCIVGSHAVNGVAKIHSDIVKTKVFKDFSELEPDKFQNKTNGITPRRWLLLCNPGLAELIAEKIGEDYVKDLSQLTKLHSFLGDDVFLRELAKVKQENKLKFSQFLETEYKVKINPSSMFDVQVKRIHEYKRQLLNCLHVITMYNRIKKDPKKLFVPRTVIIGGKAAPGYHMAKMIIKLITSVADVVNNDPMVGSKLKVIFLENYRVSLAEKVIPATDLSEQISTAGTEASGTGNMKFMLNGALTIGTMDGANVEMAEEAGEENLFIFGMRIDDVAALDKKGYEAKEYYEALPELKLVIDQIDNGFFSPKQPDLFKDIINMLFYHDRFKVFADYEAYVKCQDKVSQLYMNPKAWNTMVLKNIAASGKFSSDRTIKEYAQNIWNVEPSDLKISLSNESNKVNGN
In words: Competitive inhibition of human liver glycogen phosphorylase-a assessed as release of inorganic phosphate using varying levels of glucose-1-phosphate and constant concentration of AMP and glycogen preincubated for 15 mins with AMP and glycogen followed by glucose-1-phosphate addition.

Experiment [5] concerns the target T2, Glycogen phosphorylase, muscle form. In words: Competitive inhibition of rabbit muscle glycogen phosphorylase-a in presence of varying levels of glucose-1-phosphate and constant concentration of glycogen and AMP preincubated for 15 mins with AMP and glycogen followed by glucose-1-phosphate addition by Lineweaver-Burk plot method. The method in brief:
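Rabbit muscle GPa at 3 μg/mL, 30 °C, synthesis direction. Medium: 30 mM imidazole/HCl pH 6.8, 60 mM KCl, 0.6 mM EDTA, 0.6 mM DTT, 0.2% glycogen. Enzyme–glycogen preincubated 15 min before Glc-1-P start. Samples at 1, 2, 3, 4 min quenched in SDS; phosphate measured at 850 nm. Ki derived from 1/v vs inhibitor concentration; three independent runs, mean ± SD.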

Experiment [6] deals with T3, Glycogen phosphorylase, liver form. In words: Competitive inhibition of 6xHis-tagged human liver glycogen phosphorylase-a expressed in Escherichia coli BL21 Gold (DE3) assessed as release of inorganic phosphate using varying levels of glucose-1-phosphate and constant concentration of AMP and glycogen preincubated for 15 mins with AMP and glycogen followed by glucose-1-phosphate addition by Lineweaver-Burk plot method.

Experiment [7] has as its target T2, Glycogen phosphorylase, muscle form.

Turning to `N[C@@H]1[C@@H](O)[C@H](O)[C@@H](CO)O[C@H]1n1cc(-c2ccccc2)nn1`, the inhibition result in experiment [1] is “inactive”.

With `N[C@@H]1[C@@H](O)[C@H](O)[C@@H](CO)O[C@H]1n1cc(-c2ccc3ccccc3c2)nn1`, in experiment [2], the Ki came to 354 µM.

In experiment [3], `O[C@@H]1[C@@H](O)[C@H](c2nc(-c3ccc4ccccc4c3)c[nH]2)OC[C@H]1O` registered a Ki of 100 µM.

Turning to `OC[C@H]1O[C@@H](c2nnc(-c3ccccc3)[nH]2)[C@H](O)[C@@H](O)[C@@H]1O`, the Ki in experiment [4] was found to be 1.35 µM.

For the compound `N[C@@H]1[C@@H](O)[C@H](O)[C@@H](CO)O[C@H]1c1nc(-c2ccc3ccccc3c2)n[nH]1`, the results for the Ki in experiment [5], in experiment [6] and in experiment [2] were 5.3 µM, 7.6 µM and 4.8 µM, respectively.

In experiment [3], `O[C@@H]1[C@@H](O)[C@H](c2nc(-c3ccccc3)c[nH]2)OC[C@H]1O` returned a Ki of 800 µM.

Take `N[C@@H]1[C@@H](O)[C@H](O)[C@@H](CO)O[C@H]1c1nc(-c2ccccc2)c[nH]1`: the results for the Ki in experiment [5], in experiment [6] and in experiment [2] were 3.11 µM, 2.73 µM and 2.67 µM, respectively.

As to `N[C@@H]1[C@@H](O)[C@H](O)[C@@H](CO)O[C@H]1c1nc(-c2ccccc2)n[nH]1`, the Ki is 30.2 µM in experiment [5], 30.8 µM in experiment [6] and 35.2 µM in experiment [2].

Turning to `O=c1[nH]c(=O)n([C@@H]2O[C@H](CO)[C@@H](O)[C@H](O)[C@H]2O)cc1F`, the Ki in experiment [7] was in the range of 5.5 to 7.9 µM.

For the compound `N[C@@H]1[C@@H](O)[C@H](O)[C@@H](CO)O[C@H]1c1nc2ccccc2[nH]1`, in experiment [2], the Ki came to 107 µM.

Consider `N[C@@H]1[C@@H](O)[C@H](O)[C@@H](CO)O[C@H]1c1nc(-c2ccc3ccccc3c2)c[nH]1`, for which the Ki in experiment [5] is 0.125 µM; in experiment [6], 0.143 µM; in experiment [2], 0.191 µM.

For `O[C@@H]1[C@@H](O)[C@H](c2nc(-c3ccc4ccccc4c3)n[nH]2)OC[C@H]1O`, the Ki in experiment [3] worked out at 491 µM.

Turning to `O=c1[nH]c(=O)n([C@@H]2O[C@H](CO)[C@@H](O)[C@@H](CO)[C@H]2O)cc1F`, the Ki in experiment [7] came to 27.1 µM.
